Converted amounts (≈) assume the structure as drawn.

For the first data set, the system named is Mycobacterium tuberculosis. Nature of the data set: Antimycobacterial activity against isoniazid/rifampicin/ethambutol-sensitive Mycobacterium tuberculosis H37Rv after 4 days by Alamar blue assay. Particulars: 96 h. The format is functional. An outline of the steps: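 Microplate Alamar blue assay against M. tuberculosis H37Rv (sensitive to isoniazid, rifampicin and ethambutol) and a clinical isolate resistant to all three drugs. Compounds were tested at 256, 128, 64, 32, 16, 8, 4, 2 and 1 µg/mL. Isoniazid, rifampicin, ethambutol and ofloxacin controls were run under the same conditions. MIC is given in µg/mL and converted to µM.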
On the technique in general: Resazurin is reduced to fluorescent resorufin, in cell work by metabolically active cells.
For orientation: MIC means the lowest concentration found to suppress growth. Read a high MIC as a less susceptible organism. With `C(=C\c1cccs1)/C1=N[C@@H](Cc2ccccc2)CO1`, the MIC came out at 29.7 µM (≈ 8 µg/mL). In other words, the double-digit micromolar range.
The same measure, in the same setting: the result for `O=C(/C=C/c1cccs1)N[C@H](CO)Cc1ccccc1` reads 55.6 µM (≈ 16 µg/mL); that for `O=C(/C=C/c1ccc(F)cc1)N[C@H](CO)Cc1ccccc1`, 26.7 µM (≈ 7.99 µg/mL).
Still for that read-out and setting: the result for `CC[C@@H](CO)NCCN[C@@H](CC)CO` [ETHAMBUTOL] reads 39.1 µM (≈ 7.99 µg/mL); that for `O=C(/C=C/c1ccc(OCc2ccccc2)cc1)N[C@H](CO)Cc1ccccc1`, 41.2 µM (≈ 16 µg/mL); that for `NNC(=O)c1ccncc1` [ISONIAZID], under 7.2 µM.
Same read-out and setting: the result for `O=C(/C=C/c1ccccc1)N[C@H](CO)Cc1ccccc1` reads 56.8 µM (≈ 16 µg/mL).
In the case of `CC1COc2c(N3CCN(C)CC3)c(F)cc3c(=O)c(C(=O)O)cn1c23` (centres undefined) [OFLOXACIN], the MIC was under 2.7 µM.
On the same count and under the same terms, the value for `Fc1ccc(/C=C/C2=N[C@@H](Cc3ccccc3)CO2)cc1` was 14.2 µM (≈ 3.99 µg/mL); that for `COc1ccc(/C=C/C(=O)N[C@H](CO)Cc2ccccc2)cc1` was 25.6 µM (≈ 7.97 µg/mL).
Still for that read-out and setting: the value for `O=C(/C=C/c1ccc(Cl)cc1)N[C@H](CO)Cc1ccccc1` was 25.3 µM (≈ 7.99 µg/mL); that for `Clc1ccc(/C=C/C2=N[C@@H](Cc3ccccc3)CO2)cc1` was 26.9 µM (≈ 8.01 µg/mL).
In turn, `COc1ccc(/C=C/C2=N[C@@H](Cc3ccccc3)CO2)cc1` yielded an MIC of 13.6 µM (≈ 3.99 µg/mL).
The same measure, in the same setting: the value for `CO[C@H]1/C=C/O[C@@]2(C)Oc3c(C)c(O)c4c(O)c(c(/C=N/N5CCN(C)CC5)c(O)c4c3C2=O)NC(=O)/C(C)=C\C=C\[C@H](C)[C@H](O)[C@@H](C)[C@@H](O)[C@@H](C)[C@H](OC(C)=O)[C@@H]1C` [RIFAMPIN] was 4.8 µM (≈ 3.95 µg/mL); that for `C(=C\c1ccccc1)/C1=N[C@@H](Cc2ccccc2)CO1` was 60.8 µM (≈ 16 µg/mL); that for `C(=C\c1ccc(OCc2ccccc2)cc1)/C1=N[C@@H](Cc2ccccc2)CO1` was 10.8 µM (≈ 3.99 µg/mL).

The test system of a further data set is Liver. Nature of the data set: Toxicity in Sprague-Dawley rat liver assessed as histological damage at 5 to 30 ug/ml after 24 hrs by hematoxylin and eosin staining-based bright field microscopic method. The format is tissue-based.
Details: not given
An outline of the steps: (§1)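 Ex-vivo 3D assay using precision-cut rat liver slices. Slices were cultured for 24 h at 5, 15 and 30 µg/mL, with compound dissolved in DMSO. Controls were medium alone and 0.5% DMSO (negative), with isoniazid as the reference. Read-out was histopathology of H&E-stained sections under bright-field light microscopy (40x), scoring hepatic cords, portal triads, central veins, inflammatory infiltrate and necrosis.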
As to `COc1ccc(/C=C/C2=N[C@@H](Cc3ccccc3)CO2)cc1`, the Activity entry is listed as “Non-Toxic”.

Another data set has as its system Liver. The experiment in a line: Toxicity in Sprague-Dawley rat liver assessed as presence of periportal inflammatory infiltrate at 5 to 30 ug/ml after 24 hrs by hematoxylin and eosin staining-based bright field microscopic method. The data set is classed as tissue-based.
Details: not given
An outline of the steps: as §1
Take `NNC(=O)c1ccncc1` [ISONIAZID]: the Activity entry is recorded as “Toxic”.

In another data set the test system is Liver. The experiment in a line: Toxicity in Sprague-Dawley rat liver assessed as centrilobular necrosis at 5 to 30 ug/ml after 24 hrs by hematoxylin and eosin staining-based bright field microscopic method.
Details: not given
The format is tissue-based. An outline of the steps: as §1
Take `NNC(=O)c1ccncc1` [ISONIAZID]: the Activity result is on record as “Toxic”.

(Values after ChEMBL document CHEMBL4002631, “Synthesis, antimycobacterial and cytotoxic activity of α,β-unsaturated amides and 2,4-disubstituted oxazoline derivatives” (Bioorg Med Chem Lett, 2017).)
